Compound activity deposited in PubChem by several laboratories.
Hits are enriched below; roughly 6.5% of the tested compounds scored in any of these assays.
tolC growth inh = E. coli tolC mutant growth inhibition; E. coli BW25113 tolC mutant growth, OD615; growth inhibition, % at 10 µM (by protocol); 65,000 tested, 2.2% active; AID 573;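 active = growth inhibition at or above a cutoff equal to the mean over every tested compound plus 3 SD, cut at about 60% in these data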;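 note: growth measured after 20 h incubation at 37 °C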
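Assay system: tolC-deleted E. coli BW25113. Medium: kanamycin-containing LB broth (50 µg/mL). Dosing: 10 µM final, single dose. Timing: bacterial growth with compound for 20 h at 37 °C. Detection: A615 absorbance measurement. Read-out basis: growth inhibition in percent.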
PostGolgi ctrl = yeast control strain growth, post-Golgi counter-screen. efflux-deficient yeast background strain, growth absorbance A615, 16 h. inhibition, % at 10 µM. 98,000 tested, 5% active
Ecoli WT expand = growth inhibitors of E. coli BW25113 wild type; OD600 absorbance; growth inhibition, % at 100 µM; 98,000 tested, 0.15% active; AID 710;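 active = growth inhibition above about 50% at one test dose, limit read from the data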;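 note: growth measured after 20 h incubation at 37 °C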
Pyk2 oligo antag = Pyk2 (human) oligomerization antagonism; Q14289; Q293 cells, Pyk2 FERM NanoBiT luminescence; active compounds read low; z-score (the deposit names both 25 µM and 10 µM); 99,000 tested, 0.83% active; AID 1347419;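 active = Z-score of -3 or lower, scaled per plate to the spread of control and sample wells; inactive = z-score above -3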;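 note: negative z-score means lost luminescence so less FERM oligomerization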
Candida biofilm = kills Candida albicans biofilms; 85,000 tested, 0.14% active; C. albicans biofilm + clotrimazole, Alamar Blue; inhibition, % at 6 µM;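 active = inhibition above 20%; inactive = inhibition below 20%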;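 note: preformed 24 hr biofilms exposed to compound for 48 hr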
PostGolgi yeast = growth inhibition of a yeast mutant, post-Golgi transport screen. inhibition, % at 10 µM. 98,000 tested, 0.9% active. AID 739. post-Golgi transport phenotypic cell assay;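 note: yeast cells grown in 1536-well plates; yeast grown about 18 h at 30C before absorbance read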
A number is an active result; n = inactive; x = not tested or not shown. Cut-off read from the data, not from the text of the source, unless noted: active = inhibition above about 30%; inactive = the rest.

SMILES	tolC growth inh	PostGolgi ctrl	Ecoli WT expand	Pyk2 oligo antag	Candida biofilm	PostGolgi yeast
CCCCN(CCCNC(=O)CN1C(=O)COc2ccccc21)c1ccccc1	61	n	n	n	n	n
Cc1ccc(S(=O)(=O)N2CCN(c3nc(C)c4c(c3C#N)CC(C)(C)OC4)CC2)cc1	n	n	n	n	x	n
O=C(NCc1ccco1)C1CCN(S(=O)(=O)Cc2ccccc2)CC1	x	x	x	n	n	x
CN1c2ccccc2C(O)=C(C(=S)Nc2ccc(Cl)cc2)S1(=O)=O	x	n	n	-3.2	x	n
Cc1ccc2[nH]c(=O)c3cc(C(=O)N(CCCOC(C)C)Cc4ccco4)sc3c2c1	x	n	n	x	n	n
Cc1cc(C(=O)Cn2nnc(-c3ccc(Cl)cc3)n2)c(C)n1CC1CCCO1 (stereo not drawn)	n	32.8	n	n	n	n
CCSc1nnc(NC(=O)CSc2nccn2-c2cc(C)cc(C)c2)s1	n	n	n	x	n	n
CCOc1ccc2nc(NC(=O)CS(=O)(=O)c3ccc(C)cc3)sc2c1	x	n	n	n	n	n
CCN1CCN(C(=O)Nc2cccc3ccccc23)CC1	n	n	n	-3.2	n	n
CCC(c1nnnn1C1CCCC1)N1CCN(c2ccccc2F)CC1 (stereo not drawn)	n	n	n	n	n	n
CCOc1ccc2c(c1)c(C(C)=O)c(C)n2-c1ccccc1	x	41.1	n	n	n	n
CCOC(=O)C1CCCN(CC(=O)Nc2c(C(=O)OC)[nH]c3ccc(Br)cc23)C1 (stereo not drawn)	n	56	n	n	n	n
O=C(CSc1ncn[nH]1)Nc1nc(-c2ccccc2)cs1	x	n	n	n	n	n
Cc1ccc(-c2nnn(CC(=O)N(c3ccc(F)cc3)C(C(=O)NC(C)(C)C)c3ccco3)n2)o1 (stereo not drawn)	x	x	x	n	n	x
COc1cccc(-c2cc(C(=O)N3C(C)CCCC3C)no2)c1 (stereo not drawn)	68	n	n	n	n	n
CC(C)OP(=O)(c1ccc(N(C)C)cc1)C(O)c1ccccc1 (stereo not drawn)	x	n	n	n	n	n
Cn1cc(S(=O)(=O)CC(=O)Nc2ccc3c(c2)OCCO3)c2ccccc21	n	x	x	n	23	x
Cc1ccc(/C=C(/C#N)C(=O)NC(=O)Oc2ccccc2)cc1	x	n	n	n	n	n
CCn1c(=O)c(-c2ccccc2)c(O)c2ccccc21	n	n	n	n	n	n
O=C(O)C1C2C=CC(C2)C1C(=O)Nc1ccc(C(=O)N2CCCCC2)c(Cl)c1 (stereo not drawn)	n	n	n	n	n	n
Cc1ccc(O)c(-c2cc(-c3cccc(F)c3)n[nH]2)c1	x	70	n	n	n	n
COc1ccc(/C=C/C(=O)c2ccc(Cl)s2)cc1O	x	n	n	n	x	n
O=C(CSc1nnc(Cc2cccs2)n1Cc1ccco1)Nc1ccc(Cl)cc1Cl	94.7	n	n	n	n	n
O=C1CSC(=S)N1c1cccnc1	n	n	n	n	x	n
Nc1ccc(C(O)(C(F)(F)F)C(F)(F)F)cc1	x	n	n	n	n	n
SMILES	tolC growth inh	PostGolgi ctrl	Ecoli WT expand	Pyk2 oligo antag	Candida biofilm	PostGolgi yeast
CCCn1c(CCC(=O)Nc2ccccc2Cc2ccccc2)nc2cc(S(=O)(=O)N3CCOCC3)ccc21	x	n	n	n	n	n
COc1cccc(-c2nnc3sc(-c4ccc(C)cc4)nn23)c1	n	n	n	x	x	n
Cc1ccc(NC(=O)Nc2cccs2)cc1	n	38	n	n	n	n
Cc1ccc(-c2nnn(CC(=O)N(Cc3ccco3)C(C(=O)NC(C)(C)C)c3cccs3)n2)o1 (stereo not drawn)	74	n	n	n	n	n
Cc1ccc(C2CCN(C(=O)Nc3ccccc3)C2)cc1 (stereo not drawn)	n	42	n	n	n	n
CC1CCCC(NC(=O)COC(=O)c2cc(S(=O)(=O)N3CCCCC3)ccc2N2CCOCC2)C1C (stereo not drawn)	x	n	n	n	x	n
COc1cc2c(cc1NC(=O)CN1CCN(S(=O)(=O)c3ccc(C)cc3)CC1)oc1ccccc12	x	n	n	n	x	n
CC(=O)c1c(C(C)=O)c(C)n(-c2nc(-c3ccc(C)c(C)c3)c(C)s2)c1C	x	47.6	n	n	n	n
CCS(=O)(=O)Nc1ccc(C2=NN(C(=O)c3ccco3)C(c3ccc(C)cc3)C2)cc1 (stereo not drawn)	x	n	n	-3	x	n
O=C(CC1(O)C(=O)N(Cc2ccccc2Cl)c2ccccc21)c1ccco1 (stereo not drawn)	n	34	n	n	n	n
COc1cc(-c2nn3c(-c4ccccc4)nnc3s2)cc(OC)c1OC	n	33.2	n	n	n	n
CSc1nsc(SCC(=O)Nc2ccc(Br)cn2)n1	x	38	n	n	x	n
Cc1ccnn1CC(=O)N/N=C/c1ccc2c(c1)OCO2	x	x	x	n	x	x
Cc1ncc([N+](=O)[O-])n1CCOC(=O)Nc1ccc(Cl)c(Cl)c1	x	n	n	n	x	n
CS(=O)(=O)n1nc(C(=O)N2CCOCC2)nc1N	n	x	x	x	x	x
